Results published in ChEMBL document CHEMBL5257040, “Discovery of VU2957 (Valiglurax): An mGlu4 Positive Allosteric Modulator Evaluated as a Preclinical Candidate for the Treatment of Parkinson's Disease” (ACS Med Chem Lett, 2019).

Test: Drug uptake in cerebrospinal fluid of haloperidol-induced catalepsy Sprague-Dawley rat model at 0.3 to 30 mg/kg,po
Type: ADME, organism-based
Conditions: in vivo, dose 0.3-30 mg/kg, read-out: Ct
Outline: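 Rats were given haloperidol 1.5 mg/kg i.p. to induce catalepsy and dosed orally at 0.3–30 mg/kg, N = 8–10 per group. Total plasma and CSF concentrations were measured alongside the catalepsy read-out. Satellite rats were used for PK in the time-course study.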

FC(F)(F)c1nccc2cc(Nc3n[nH]c4ncccc34)ccc12
concentration: 148 nM
